The values below come from the RNAGym collection of RNA variant scans (doi:10.1126/science.aae0568).

Sequences and labels used below:
B1: tRNA (parent)
chain: GUUCCGUUGGCGUAAUGGUAACGCGUCUCCCUCCUAAGGAGAAGACUGCGGGUUCGAGUCCCGUACGGAACG

Fewer inactive variants are shown than the library holds. Bounds are passed on as bounds.

This series covers variants of B1. In words: yeast fitness relative to wild type (ratio to wild type); higher = fitter; tRNA-Arg(CCU), competitive growth, 37 C, YPD. In short, it runs like this: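 A pool of Saccharomyces cerevisiae strains, each with a tRNA-Arg(CCU) gene variant at the native genomic locus, was competed in YPD at 37°C for 24 hours across six parallel replicates. The variants had been chemically synthesised at a 3% per-site mutation rate over 69 sites, and gene amplicons before and after competition were read by 100-nucleotide paired-end sequencing. Darwinian fitness relative to wild type rested on changes in genotype frequencies. Genotypes required ≥ 100 starting reads, and estimates < 0.5 were set to 0.5.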
As for GCUCCGUUGGCGUAAUGGUAACGCGUCUCCCUCCUAAGGAGAAGAGUGCGGGUUCGAGUCCCAUACGGAUCG [U2C C46G G63A A70U], the yeast fitness was ≤ 0.5.
Under GUUCCGUUGGCGUAAUGGUAACGCAUCUCCCUCCUAAGGAGAGGACUCCGGGUUCGAGUCCCGUACGGAACG [G25A A43G G48C] stands 0.573; under GUUCCGUUGGCGUAAUGGUAACGCGUCUCCCUCCUAAGGAGAAGACUGCGGGUUCGCGUCCUGUACGGAACG [A57C C62U], 0.565.
As for GUUCCGUUGGCGUAAUGGUAACGCGUCUCCCUCCUAAGGACAAGACUGCGGGUUCGAGUCCAGUACGGAACG [G41C C62A], the figure is 0.713.
As for GUUCCGGUGGCGUAAUGGUAACGCGUCUCCCUCCUAAGGAGAAGCCUGCGCGCUCGAGUCCCGUACGGAACG [U7G A45C G51C U53C], the figure is ≤ 0.5.
For GUUCCGUUGGCGUAAUGGUAACGCGUCUCCCUCUUUAGGAGAAGACUGCGGCUUCGAGUCCCGUACGGUACG [C34U A36U G52C A69U], the yeast fitness is ≤ 0.5.
As for GUUCCGUUGGCGUAUUGGUACCGCGUCUCCCUCCUAAGGAGAAGACUGCGGGUUCGAGUCCCGUACGGAACG [A15U A21C], the figure is 0.611; as for GUUCCGUUGCCGUAAUGGUAACGCGUCUCCAUCCCAAGGAGAAGUCUGCGGGUUCGAGUCCCGUACGGAACG [G10C C31A U35C A45U], ≤ 0.5.
Under GUUCCGUUGGCGUAAUGGUAACGCGUCUCCCUCCAAACGAGAAGACUGCGGGUUCGAGUCCCGUACGGAACG [U35A G38C] stands 0.527; under GUUCCGUUCGCGUUAUGGUAACGCGUCUCCCUCCUAAGGAGAAGACUCCGGGUUCGAGUCCCGUACGGUACG [G9C A14U G48C A69U], ≤ 0.5.
Under GUUCCGUUGGCGUAUUGGUACCCCGUCUCCCUCCUAAGGAGAAGACUGCGGGUUAGAGUCCCGACCAGAACG [A15U A21C G23C C55A U64A A65C G67A] stands ≤ 0.5; under GUUCCGUUGGCGUAAUGGUAACGCGUCUCUCUCCUAAGCAGAAGACUGCGGGUUCGAGUCCCGUACGGAACG [C30U G39C], 0.682; under GUUCCCUUGGCGUAAUGGUAACGCGUCUCCCACCUAAGGAGAAGACUGCGGGUUCGAGUCCCGUACGGAACG [G6C U32A], 0.756.
In the case of GUUCCGUCGGCGUAAUGGUAACGCGUCUCACUCCUAAGGAGAAGACUGCGGGUUCGAGUCCCGUACGGAACG [U8C C30A], the yeast fitness came out at 0.948.
As for GUUCUGUUGGCGUAAUGGUAACGCGUCUCCCUCCUAAGGAGAAGACUGCGGGUUCGAGUCCCGUUCGGAACG [C5U A65U], the figure is 0.999.
GUUCCGUUGGCGUAAUGGAAAGCCGUCUCGCUCAUAAGGAGAAGACUGCGGGUUUGAGUCCCGUACGGAACG [U19A C22G G23C C30G C34A C55U]: the yeast fitness is ≤ 0.5.
As for GUUCGGUUGGCGUAAUGGUAACACGUCUCCCUCCUAAGGAGAAGACUGCGGGUUCGAGUUCGGUACGGAACG [C5G G23A C60U C62G], the figure is ≤ 0.5.
As for GUUCCGUUGGCGUAAUGGCAACGCGUCUCCCUCCUAAGGAGAAGACUGCGGGUUCGAGUCCGGUACGGAACG [U19C C62G], the figure is 0.832; as for GGUCCGUUGGCGUAAUGGUAACGCGUCAGCCUCCUAAGGAGAAGACUGCGAGUUCAAGUCCCGUACCGAACG [U2G U28A C29G G51A G56A G67C], ≤ 0.5.
Under GUUCCGUUGGGGUAAUGGUAACGCGUCUCCCUCUUAAGGAAAAGACUGCGGGUUCGAGUCCCGUACGGAACG [C11G C34U G41A] stands 0.544; under GUUCCGUUGGCGUAAUCGUAACGCCUCUCUCUCCUAAGGAGAAGACUGCGGGUUCGAGUCCCGUCCGGAACG [G17C G25C C30U A65C], ≤ 0.5; under GUUCCGUUGGCGUAAUGGUAACGCGUCUCCCUCCUAAGGAGAAGACUGCGGGUUCGAGUCUCGUGCGAAACG [C61U A65G G68A], 0.705.
Regarding GUUCCAUUGGCGUAGUGGUAACGCGUCGCCCUCCUAAGGAGUAGACUACGGGUUCGAGUCCCGUACGGAACG [G6A A15G U28G A42U G48A], the yeast fitness was ≤ 0.5.
For GUUGCGUUGGCGUAAUCGUAACGCGUCUCCCUCCUAAGGAGAAGACUGCGGGUUCGAGCCCCGUACGGAACG [C4G G17C U59C], the yeast fitness was 0.746.
Under GUUCAGUUGGCGUAAUGGUAACGCGUUUCCCUCCUUAGGAGAAGACUGCGGGUUCGAGUCCCGUACGGAACG [C5A C27U A36U] stands ≤ 0.5.
With GUUCCGUUGGCGUAAUGGUAACGCGUCUCCAUCCUAAGAAGAAGACUACGGGUUCGAGUCUCGUCCGGAACG [C31A G39A G48A C61U A65C], the yeast fitness stood at 0.5.
As to GUUCCGUUGGCGUUGUGAUAACGCGUCUCCCUCCUAAGGAGAAGACUGCGGGUUCGAGUCCCGUACGGAACG [A14U A15G G18A], the yeast fitness is ≤ 0.5.
With GUUCGGUUGGCGUAAUGGUAUCACGUCUACCUCCUAUGGAGAAGACUGCGGGUUCGAGUCUCGUACGGAACG [C5G A21U G23A C29A A37U C61U], the yeast fitness was ≤ 0.5.
In the case of GUUCCGUUGCCGUAAUGGUAACGCGUCUCCCUCCUAAGGAGAAGUCUGCGGGUUCGAGUCGCGUACGGAACG [G10C A45U C61G], the yeast fitness is ≤ 0.5.
As for GUUCCGUUGGCGUAAUGGUAACGCGUCUCCCUCCUAAGGAGAAGACUGCGGGUUCGAGCUCCGUACGGAACG [U59C C60U], the figure is 0.704.
Under GUUCCGUUGGCGUAAGGGUAACCCGUCUCCCUCCCAAGGAGAAGACUGCGGGUUCGAGUCCCGUACGGAACG [U16G G23C U35C] stands 0.655.
In the case of GUUCCGUUGGCGUAAUGGUAACGCGUCUCCCUCCUACGGAGAAGAGUGCGGGUUCGAGUACCGUAUGGAACG [A37C C46G C60A C66U], the yeast fitness was ≤ 0.5.
As for GUUCCGUUGGCGUAAAGGUAACGCGUCUGCGUCCUAAGGAGAAGACUGCGGGUUCGAGUCCUGUACGGCACG [U16A C29G C31G C62U A69C], the figure is ≤ 0.5.
Under GUUUCGUUGGCAUAAUGGUGAUGCGUCUCCCUCCUAAGGAGAAGACUGCGGGUUCGAGUCCCGUACGCAACG [C4U G12A A20G C22U G68C] stands ≤ 0.5; under GUUCAGUUGGGGUAAUGGUAACGCGUCACCCUCCUAAGGUGAAGACUGCGGGUUAGAGUCCCGUACGGAACG [C5A C11G U28A A40U C55A], ≤ 0.5; under GUUCCGUUGGCGUACUAGUAACGCGUCUCCCUCCUAAGGAGAAGACUGCGGGUUCGGGUCCCGUGCGGAACG [A15C G17A A57G A65G], ≤ 0.5.
Under GUUCCGUUGGCGUAAUGGUAACGCGUGUCCCUCGUAAGGAGAAGACUGCGGGUACGAGUCCCGUACGGAACG [C27G C34G U54A] stands 0.6.
